# MBD2 DNA inh: inhibitors of human MBD2 binding to methylated oligonucleotide | inhibition, % at 4.4 µM | Q9UBB5 | actives 0.31% (n = 370,000) | TR-FRET; in the data active means inhibition above about 13%
# SUMO1-SIM PPI: alters human SUMO1 binding to SIM partners | P63165 | actives 0.33% (n = 360,000) | SUMO1 binding to a labelled peptide, TR-FRET, 1 h | inhibition, % at 20 µM; in the data active means inhibition above about 37%
# HCV NS3 hel inh: blocks Hepatitis C virus NS3 helicase unwinding. NS3 helicase DNA unwinding, Cy5 molecular beacon fluorescence. AID 1800. actives 0.56% (n = 290,000). inhibition, % at 10.9 µM;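 active means inhibition above the mean of all tested compounds plus 3 SD, set per campaign, cut at about 35% in these data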;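 further: 0% = DMSO wells and 100% = thioflavine S control wells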
#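 Compound dosing – single dose, 10.9 µM nominal final, DMSO 0.8% final · System – NS3 helicase fragment of HCV · Buffer or medium – MOPS pH 6.5, MgCl2, DTT, Tween20, BSA · Signal – Cy5 beacon fluorescence read at start and 1 h · Also added – annealed dual-labelled DNA beacon duplex, ATP-started · Schedule – 1 h at 25 °C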
# UHRF1 binding: UHRF1 methyl-DNA binding inhibition; UHRF1 binding to methylated oligo, TR-FRET; actives 0.75% (n = 370,000); AID 687016; inhibition, % at 4.4 µM; Q96T88; in the data active means inhibition above about 21%;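 further: UHRF1 SRA domain binding a hemimethylated CpG hairpin DNA probe; 0% = median of test compound wells and 100% = reference inhibitor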
# DNMT1 block: inhibitors of human DNMT1. P26358. inhibition (reported as % activation of signal), % at 10 µM. actives 0.83% (n = 360,000). DNMT1 molecular beacon, Hinp1I cleavage, fluorescence; in the data active means inhibition above about 50%
# DSG3 Ab inh: human desmoglein-3 autoantibody binding inhibition; P32926; DSG3-coupled beads, scFv-anti-DSG3-GFP binding, flow cytometry; active compounds read low; binding (percent of control), % at 10 µM; actives 0.48% (n = 310,000); AID 588358;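 active means binding more than 3 SD below its plate's average and above zero; inconclusive means below that plate limit but binding exactly zero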;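 further: hits lower antibody fragment binding to DSG3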
# Target sequence (P32926 whole entry, looked up, the tested form may be a part): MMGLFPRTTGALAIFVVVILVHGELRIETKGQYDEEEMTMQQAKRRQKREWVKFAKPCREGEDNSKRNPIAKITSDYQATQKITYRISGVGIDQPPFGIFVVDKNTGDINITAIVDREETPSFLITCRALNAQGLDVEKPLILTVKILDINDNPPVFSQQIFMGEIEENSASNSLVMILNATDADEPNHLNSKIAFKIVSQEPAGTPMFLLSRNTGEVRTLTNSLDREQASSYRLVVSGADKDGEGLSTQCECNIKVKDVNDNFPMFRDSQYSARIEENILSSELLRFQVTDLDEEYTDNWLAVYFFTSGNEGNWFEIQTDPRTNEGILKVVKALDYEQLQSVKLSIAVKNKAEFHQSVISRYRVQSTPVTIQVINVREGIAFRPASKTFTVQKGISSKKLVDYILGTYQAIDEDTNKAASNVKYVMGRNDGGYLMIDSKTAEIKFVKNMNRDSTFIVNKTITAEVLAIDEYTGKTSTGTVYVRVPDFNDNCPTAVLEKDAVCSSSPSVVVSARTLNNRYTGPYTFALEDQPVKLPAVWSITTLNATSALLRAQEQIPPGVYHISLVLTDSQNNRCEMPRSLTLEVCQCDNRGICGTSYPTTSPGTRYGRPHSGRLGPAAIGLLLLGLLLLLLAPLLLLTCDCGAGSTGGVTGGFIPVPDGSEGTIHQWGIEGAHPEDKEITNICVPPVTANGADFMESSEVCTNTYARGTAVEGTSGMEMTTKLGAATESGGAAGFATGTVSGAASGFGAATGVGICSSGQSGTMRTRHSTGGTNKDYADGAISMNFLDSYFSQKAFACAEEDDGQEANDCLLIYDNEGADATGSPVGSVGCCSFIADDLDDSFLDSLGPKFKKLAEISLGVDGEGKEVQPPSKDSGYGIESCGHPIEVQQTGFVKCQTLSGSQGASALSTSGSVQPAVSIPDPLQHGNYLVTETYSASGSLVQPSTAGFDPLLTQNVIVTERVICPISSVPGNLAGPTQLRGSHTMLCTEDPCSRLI
# Beacon interf DR: shows spectral interference in the DNMT1 beacon assay; shares compounds with DNMT1 block; molecular beacon fluorescence, spectral interference counter-screen; IC50, µM; 200 tested, under 10 active; AID 602382; call rule not given here
# DNMT1 inh conf: confirmation of human DNMT1 inhibitors. shares compounds with DNMT1 block. DNMT1 molecular beacon HinP1I cleavage, fluorescence. inhibition, % at 10 µM. actives 8% (n = 2,300). AID 602385;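 active means average inhibition of at least 30% in the single-concentration confirmation test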
# Beacon interf: shows spectral interference in the DNMT1 beacon assay. DNMT1 molecular beacon spectral interference counterscreen, fluorescence 485/520. activation (fluorescence interference), % at 10 µM. shares compounds with DNMT1 block. actives 1% (n = 2,300);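 active means activation of at least 30% at 10 µM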;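 further: DNMT1 catalytic domain with a HinP1I cleavage step and a FAM/dabcyl DNA beacon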
# Starred values were filed as active, the others as inactive; ? = inconclusive; · = no result given. Shown are actives, neighbours in structure and some others; about 2.5% of the full set was active somewhere.
SMILES,MBD2 DNA inh,SUMO1-SIM PPI,HCV NS3 hel inh,UHRF1 binding,DNMT1 block,DSG3 Ab inh,DNMT1 inh conf,Beacon interf,others
Cc1ccc(NC(=O)CN2C(=O)S/C(=C/c3ccc(-c4cc(C(=O)O)ccc4C)o3)C2=O)cc1C,7.7,25.9,20.1,32.7*,111.0*,101.7,117.6*,-0.3,Beacon interf DR=>99
CCOc1cc(C(=O)Nc2ccc(S(=O)(=O)Nc3onc(C)c3C)cc2)cc(OCC)c1OCC,-2.1,2.2,·,-0.3,-0.6,95.0,·,·,
COc1cc(OC)c2ccc(=O)oc2c1C(CCN1CCOCC1)c1ccc2c(c1)OCO2 (stereo not drawn),4.3,-4.7,·,25.8*,60.9*,99.7,3.6,2.1,
CC(=O)Oc1ccc(-c2csc(Nc3ccc(S(N)(=O)=O)cc3)n2)cc1,-5.4,-0.2,-5.8,1.9,-4.8,98.2,·,·,
C#CCSc1nc2sc3c(c2c(=O)n1C)CCC3,2.1,13.2,-5.6,19.8,61.4*,99.3,0.1,-4.1,
O=C1CC(=O)NC(SCC(=O)Nc2ccccc2[N+](=O)[O-])=N1,6.0,12.3,14.2,15.2,64.2*,105.4,32.9*,2.7,Beacon interf DR=>99
O=C(COc1ccc(/C=N/NC(=O)c2cc3ccccc3o2)cc1Br)Nc1ccccc1,4.5,-0.9,-5.7,0.9,63.8*,95.2,-2.9,-8.6,
O=[N+]([O-])c1ccc(-c2cc(-c3ccc(Cl)cc3)n[nH]2)cc1,3.9,46.9*,-6.1,9.7,91.0*,108.2,9.1,-1.1,
CC1CCN(S(=O)(=O)c2ccc(C(=O)N3CCCCC3C(=O)O)cc2)CC1 (stereo not drawn),6.5,3.6,·,2.2,2.9,84.6,·,·,
N#Cc1nc(-c2cccs2)oc1NCC1CCCO1 (stereo not drawn),-3.0,1.0,10.7,2.0,67.1*,104.7,3.0,2.9,
O=C(c1ccccc1)c1ccc2nc(-c3ccco3)c(-c3ccco3)nc2c1,-2.7,51.9*,34.2,-4.0,100.9*,·,1.3,1.9,
O=C(O)CC1CCS(=O)(=O)C1 (stereo not drawn),4.2,-0.6,-1.5,2.8,4.4,·,·,·,
O=C(COc1ccccc1[N+](=O)[O-])Nc1ccc(NC(=O)c2cc3ccccc3o2)cc1,-2.9,35.3,14.2,0.7,59.3*,88.5,1.7,-4.1,
CC1CCCCC1NC(=S)Nc1ccc(Cl)cc1Cl (stereo not drawn),1.2,-4.6,17.0,-0.9,-0.2,93.0,·,·,
Cc1ccc2cc(C#N)c(SCC(=O)NNC(=O)Cc3ccccc3)nc2c1,0.7,-4.5,1.4,-0.3,44.9,98.8,-1.2,-5.2,
O=C(O)CCCCCNC(=O)/C=C/c1ccco1,3.7,-4.6,5.8,-0.6,3.8,·,·,·,
N#Cc1ccccc1S(=O)(=O)NC(=O)[C@H]1O[C@@H](n2cnc3c(N)ncnc32)[C@H](O)[C@@H]1O,1.8,2.5,·,-8.2,83.5*,·,4.5,-0.7,
COc1cc(Nc2nc3ccccc3nc2NS(=O)(=O)c2ccc([N+](=O)[O-])cc2)cc(OC)c1OC,2.4,-16.8,-22.6,-0.2,-9.3,95.8,·,·,
COc1ccc(CCn2c(C)cc3c(c2=O)C(c2ccncc2)C(C#N)=C(N)O3)cc1OC (stereo not drawn),-4.3,-2.1,8.8,0.2,1.3,99.6,·,·,
O=C(Cn1cc(COc2ccccc2[N+](=O)[O-])nn1)c1ccc(O)cc1,-2.6,-11.5,·,1.4,2.0,106.1,·,·,
C=CCOc1ccc(S(C)(=O)=O)cc1,-3.4,14.9,-1.0,0.0,1.4,95.4,·,·,
Cc1ccccc1NC(=O)CSc1ccsc1[N+](=O)[O-],5.8,6.1,12.6,19.7,104.4*,80.8,49.5*,-2.0,Beacon interf DR=>99
COc1ccccc1NC(=S)N1CCN(C(=O)c2ccco2)CC1,-2.1,1.9,18.4,-0.5,1.3,96.0,·,·,
NC(=O)CC(NC(=O)c1cccc(Br)c1)c1ccc(N2CCN(c3ccccn3)CC2)c([N+](=O)[O-])c1 (stereo not drawn),-2.3,-12.1,-17.0,-1.1,102.6*,101.3,5.0,8.9,
C=CCn1c(SCC(=O)Nc2ccc(-c3nc4ccc(C)cc4s3)cc2)nnc1-c1ccccc1,2.1,7.0,21.1,1.5,73.8*,94.6,5.1,-2.6,
SMILES,MBD2 DNA inh,SUMO1-SIM PPI,HCV NS3 hel inh,UHRF1 binding,DNMT1 block,DSG3 Ab inh,DNMT1 inh conf,Beacon interf,others
CCCCc1nc2cc(C(=O)NCc3cn(C)nc3C)ccc2o1,1.0,-1.4,-2.0,2.9,2.0,·,·,·,
O=C1/C(=C\c2ccc(-c3ccccc3[N+](=O)[O-])o2)C(c2ccccc2)=NN1c1ccccc1,-4.0,20.5,6.8,-1.5,62.8*,?,13.9,1.0,
COc1ccc(N2CCN(C(=S)Nc3ccc(C)cc3)CC2)cc1,-5.4,0.1,-0.5,-0.7,-0.8,102.3,·,·,
CCOc1ccc(/C=C/c2[nH]c(=O)[nH]c(=O)c2[N+](=O)[O-])cc1,-1.3,12.6,35.2,19.8,18.4,91.2,·,·,
O=C(c1ccc(=O)oc1)N1CCOCC1,4.1,9.8,11.1,42.8*,103.4*,113.5,63.9*,-2.5,Beacon interf DR=>99
Cc1ccc(-c2nc(C(=O)NCCCN(C)C)cc3c2[nH]c2ccccc23)cc1,-1.0,3.5,-45.4,5.2,56.4*,103.8,0.1,-2.1,
Cc1ccc(-c2[nH]ncc2/C=N/n2c(COc3ccccc3)nc3ccccc3c2=O)cc1,-5.9,-0.6,-6.1,-1.3,66.7*,77.0,3.1,5.4,
Cc1cc(N)ccc1-n1c(C)ccc1C,-1.6,-8.8,-3.1,-0.7,-24.5,·,·,·,
O=C(O)CCCCCN1C(=O)/C(=C/c2cn(-c3ccccc3)nc2-c2cccs2)SC1=S,1.5,58.7*,·,-0.8,83.1*,·,46.5*,-0.9,Beacon interf DR=81.1*
CCN(C(=O)C(C)N1C(=O)/C(=C/c2ccco2)SC1=S)C1CCS(=O)(=O)C1 (stereo not drawn),-2.4,-3.0,22.0,30.5*,63.4*,105.0,0.0,1.2,
Cc1ccc(-c2csc(NC(=O)c3cccc(C)c3)c2C(=O)O)cc1,-0.8,19.2,·,8.5,1.6,105.6,·,·,
Cc1sc2nc(SCC(=O)N(C)Cc3ccccc3)n(-c3ccccc3)c(=O)c2c1C,-1.3,-1.8,6.2,-1.1,70.4*,·,-1.1,-5.3,
O=C(N/N=C\c1ccc(Br)o1)C1COc2ccccc2O1 (stereo not drawn),-2.4,3.3,6.5,-4.3,51.3*,95.3,4.5,1.8,
